These results are taken from ChEMBL document CHEMBL1147433, “Design of small molecule ketoamide-based inhibitors of cathepsin K” (Bioorg Med Chem Lett, 2004).

The target in data set [1] is T1, Cathepsin K (Homo sapiens, UniProt P43235).
T1 sequence (P43235 whole entry): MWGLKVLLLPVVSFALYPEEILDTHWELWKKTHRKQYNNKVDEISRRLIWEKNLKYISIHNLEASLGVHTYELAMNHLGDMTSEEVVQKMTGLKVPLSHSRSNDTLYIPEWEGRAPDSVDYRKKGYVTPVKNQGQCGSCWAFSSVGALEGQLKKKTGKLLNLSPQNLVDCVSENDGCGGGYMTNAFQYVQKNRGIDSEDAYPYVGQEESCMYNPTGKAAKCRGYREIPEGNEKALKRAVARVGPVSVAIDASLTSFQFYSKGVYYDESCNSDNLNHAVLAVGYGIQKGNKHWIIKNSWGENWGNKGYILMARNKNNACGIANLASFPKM
In words: Inhibitory activity against human cathepsin K. A digest of the protocol:
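Recombinant human cathepsin K activity was measured by fluorescence with Cbz-Phe-Arg-AMC as the substrate, in 100 mM NaOAc, 10 mM DTT and 120 mM NaCl at pH 5.5. IC50 values are the mean of two or three inhibition assays. Individual data points within each experiment fell within a 3-fold range of each other.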

Data set [2] is described as follows: Oral bioavailability in rat. Type of data set: ADME, organism-based. The note with it: in vivo.
Data set [3] can be described thus: Clearance in rat. Type of data set: ADME, organism-based. Particulars: in vivo, read-out: Clearance (C1).
A short description of data set [4]: Half-life in rat. Format: ADME, organism-based. Particulars: in vivo.
Data set [5] can be described thus: Vss in rat. Format: ADME, organism-based. Particulars: in vivo, read-out: Vss.
Data set [6] concerns the target T2, Cathepsin K (Rattus norvegicus, UniProt O35186).
T2 sequence (O35186 whole entry): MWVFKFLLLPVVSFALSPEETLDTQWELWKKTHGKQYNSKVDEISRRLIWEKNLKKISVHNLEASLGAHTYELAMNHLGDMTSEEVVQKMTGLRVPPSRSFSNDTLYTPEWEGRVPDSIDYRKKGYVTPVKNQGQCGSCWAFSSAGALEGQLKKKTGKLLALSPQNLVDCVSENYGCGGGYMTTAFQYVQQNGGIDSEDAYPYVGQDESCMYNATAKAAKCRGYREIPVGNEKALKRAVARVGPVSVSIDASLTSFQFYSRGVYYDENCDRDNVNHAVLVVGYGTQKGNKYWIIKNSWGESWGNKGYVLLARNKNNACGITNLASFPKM
In words: Inhibitory activity against rat cathepsin K.

Data set [7] is described as follows: PAPP (membrane permeability) in dog kidney cell monolayer assay. Type of data set: ADME, Canis lupus familiaris. Particulars: read-out: Activity.

Each structure is given as a SMILES string. Where only a bound is given, the exact number is not on record here.

Consider `CCCC[C@H](NC(=O)OC(C)(C)C)C(=O)C(=O)NCCc1ccccc1`, for which inhibition on Cathepsin K [1] was half-maximal at 5 µM (IC50).

Regarding `CCCC[C@H](NC(=O)OC(C)(C)C)C(=O)C(=O)NC(C)C`, half-maximal inhibition against Cathepsin K [1] (IC50) required 9.1 µM.

Consider `CCCC[C@H](NC(=O)OC(C)(C)C)C(=O)C(N)=O`, for which half-maximal inhibition at Cathepsin K [1] (IC50) required 5.9 µM.

Turning to `CCCC[C@H](NC(=O)OC(C)(C)C)C(=O)C(=O)NC(C)(C)C`, the IC50 (usually the concentration needed to halve the response being measured) against Cathepsin K [1] was above 100 µM.

For the molecule `CCCC[C@H](NC(=O)OC(C)(C)C)C(=O)C(=O)NC`, the IC50 at Cathepsin K [1] stood at 21 µM.

Turning to `CCCC[C@H](NC(=O)OC(CCC)CCC)C(=O)C(=O)N[C@H](C)c1ccccc1`, on Cathepsin K [1], the IC50 is 0.032 µM.

`CCCC[C@H](NC(=O)OC(C)(C)C)C(=O)C(=O)NCc1ccccc1`: on Cathepsin K [1], the IC50 stood at 2.9 µM.

On Cathepsin K [1], `CCCC[C@H](NC(=O)OC(C)(C)C)C(=O)C(=O)N[C@H](C)c1ccccc1` showed an IC50 of 1.2 µM.

At Cathepsin K [1], `CCCC[C@H](NC(=O)OCC(C)(C)C)C(=O)C(=O)N[C@H](C)c1ccccc1` registered an IC50 of 0.034 µM.

Take `CCCC[C@H](NC(=O)O[C@@H](CCCc1ccccc1)C(C)(C)C)C(=O)C(=O)N[C@H](C)c1ccccc1`: inhibition at Cathepsin K [1] was half-maximal at 1.4 µM (IC50).

The molecule `CCCC[C@H](NC(=O)O[C@H](CCCc1ccccc1)C(C)(C)C)C(=O)C(=O)N[C@H](C)c1ccccc1` registered an IC50 against Cathepsin K [1] of 0.00079 µM.

On to `CCCC[C@H](NC(=O)OC(C)(C)C)C(=O)C(=O)N[C@@H](C)c1ccccc1`, for which half-maximal inhibition against Cathepsin K [1] (IC50) required 4.2 µM.

On Cathepsin K [1], `CCCC[C@H](NC(=O)OC(CC(C)C)CC(C)C)C(=O)C(=O)N[C@H](C)c1ccccc1` returned an IC50 of 0.069 µM.

Molecule `CCCC[C@H](NC(=O)OC(C)C(C)(C)C)C(=O)C(=O)N[C@H](C)c1ccccc1` (some centres undefined) had an IC50 against Cathepsin K [1] of 0.02 µM.

As for `CCCC[C@H](NC(=O)OC(C)(C)C)C(=O)C(=O)Nc1ccccc1`, the IC50 at Cathepsin K [1] was found to be 6.3 µM.

Take `CCCC[C@H](NC(=O)OC(C)(C)C)C(=O)C(=O)N(C)[C@H](C)c1ccccc1`: at Cathepsin K [1], the IC50 is above 100 µM.

In the case of `CCCC[C@H](NC(=O)O[C@@H](CCc1ccccc1)C(C)(C)C)C(=O)C(=O)N[C@H](C)c1ccccc1`, half-maximal inhibition against Cathepsin K [1] (IC50) was put at 0.912 µM.

The molecule `CCCC[C@H](NC(=O)OC(C)(C)C)C(=O)C(=O)NCC` had an IC50 at Cathepsin K [1] of 18 µM.

On to `CCCC[C@H](NC(=O)O[C@H](CCc1ccccc1)C(C)(C)C)C(=O)C(=O)N[C@H](C)c1ccccc1`, for which, on Cathepsin K [1], 0.0011 µM corresponded to half-maximal inhibition (IC50).

Molecule `CCCC[C@H](NC(=O)OC(CC)CC)C(=O)C(=O)N[C@H](C)c1ccccc1` returned an IC50 against Cathepsin K [1] of 0.076 µM.

Molecule `CCCC[C@H](NC(=O)OC(C(C)(C)C)C(C)(C)C)C(=O)C(=O)N[C@H](C)c1ccccc1` had an IC50 on Cathepsin K [1] of 0.00071 µM.

For the molecule `CCCC[C@H](NC(=O)OC(C1CCCC1)C1CCCC1)C(=O)C(=O)N[C@H](C)c1ccccc1`, on Cathepsin K [1], the IC50 was found to be 0.0063 µM.

`CCCC[C@H](NC(=O)OC(C)(C)C)C(=O)C(=O)NCc1cccs1` yielded an IC50 on Cathepsin K [1] of 3.4 µM.

Take `CCCC[C@H](NC(=O)OC(C(C)C)C(C)C)C(=O)C(=O)N[C@H](C)c1ccccc1`: the bioavailability (in general, the share of a dose that reaches the circulation, judged against a reference dose that is usually intravenous) in data set [2] came to 3%. Also, the clearance (as a rule, the volume of plasma or blood freed of the substance per unit of time) in data set [3] came to 0.522 L/h/kg. Also, the half-life (commonly the time in which the quantity being followed falls by half) in data set [4] turned out to be 4.83 h. Besides, in data set [5], the Vd was found to be 1.9 L/kg. This molecule yielded an IC50 against Cathepsin K [6] of 0.02 µM. Further, the Papp in data set [7] worked out at 57 nm/s.
